Measured values published in ChEMBL document CHEMBL4368903, “Identification of GSK3186899/DDD853651 as a Preclinical Development Candidate for the Treatment of Visceral Leishmaniasis” (J Med Chem, 2019).
Converted amounts (≈) assume the structure as drawn.

Tests used:
Leishmania donovani = experiment: Antileishmanial activity against Leishmania donovani […] in human THP1 cells by intramacrophage assay; format: functional, organism-based; conditions: Leishmania donovani, THP-1
[1] = Kinetic aqueous solubility of the compound in phosphate buffer at pH 7.4 by CLND assay; format: physicochemical; conditions: for solubility kinetic: phosphate buffer, read-out: Kinetic_solubility
How it was run: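 From 10 mM DMSO stock diluted 1:20 into pH 7.4 PBS, equilibrated 1 h at RT, filtered. Filtrate quantified by calibrated flow-injection CLND. Dynamic range 1–500 μM.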

[2] = Lipophilicity, log D of the compound at pH 7.4 assessed as chromatographic hydrophobicity index; format: physicochemical; conditions: buffer
How it was run: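 Reversed-phase C18 HPLC with fast acetonitrile gradient. CHI taken from gradient retention time via a calibration line of standards. ChromLogD = 0.0857 × CHI − 2.00.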

THP-1 = experiment: Cytotoxicity against human THP1 cells; format: cell-based
[3] = Intrinsic clearance in CD1 mouse liver microsomes at 0.5 uM after 3 to 30 mins in presence of NADPH by UPLC-MS/MS analysis; format: ADME, Microsome
How it was run: (§1)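 0.5 μM compound with female CD1 mouse or human liver microsomes, started with excess NADPH in 50 mM potassium phosphate pH 7.4. Aliquots at 0, 3, 6, 9, 15 and 30 min quenched in acetonitrile with internal standard. UPLC-MS/MS; rate constant from exponential decay of compound/IS ratio. Verapamil as positive control.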

[4] = Intrinsic clearance in human liver microsomes at 0.5 uM after 3 to 30 mins in presence of NADPH by UPLC-MS/MS analysis; format: ADME, Microsome; how it was run: as §1
HepG2 = experiment: Cytotoxicity against human HepG2 cells; format: cell-based
[5] = Solubility of compound in fasted simulated intestinal fluid at 1 mg after 4 hrs by HPLC-UV analysis; format: physicochemical
How it was run: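 1 mg solid shaken in 1 mL FaSSIF (3 mM sodium taurocholate, 0.75 mM lecithin, phosphate buffer pH 6.5) at 900 rpm for 4 h at room temperature, then filtered. Supernatant quantified by HPLC-UV against single-point DMSO calibration. Range 1–1000 μg/mL.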

Compound `O=S(=O)(CCC(F)(F)F)N[C@H]1CC[C@H](Nc2ncc3c(-c4cncnc4)n[nH]c3n2)CC1` has an EC50 (Leishmania donovani) of 6.31 µM, a solubility kinetic [1] of 11 µM (≈ 5.18 µg/mL) and a chromatographic logD [2] of 3.

In the case of `CC(C)Cc1n[nH]c2nc(N[C@H]3CC[C@H](NC(=O)Cc4ccccc4)CC3)ncc12`, the EC50 (Leishmania donovani) is reported as > 50.1 µM, the EC50 (THP-1) is reported as > 50.1 µM and the CLH [3] is reported as 9.5 mL/min/g. The CLH [4] was 1.9 mL/min/g and the EC50 (HepG2) was 50.1 µM.

Work on `COc1nc(N[C@H]2CC[C@H](NS(=O)(=O)CCC(F)(F)F)CC2)nc2[nH]nc(N3CCOCC3)c12` yielded a solubility at 4 h ([5]; fasted simulated intestinal fluid) of 53 µg/mL (≈ 104 µM), an EC50 (Leishmania donovani) of 1.26 µM and a solubility kinetic [1] of 311 µM (≈ 158 µg/mL).

Work on `O=S(=O)(CCC(F)(F)F)N[C@H]1CC[C@H](Nc2ncc3c(N4CCCC4)n[nH]c3n2)CC1` yielded an EC50 (Leishmania donovani) of 2 µM, a solubility kinetic [1] of 12 µM (≈ 5.54 µg/mL) and a chromatographic logD [2] of 4.

With `O=S(=O)(CCC(F)(F)F)N[C@H]1CC[C@H](Nc2ncc3c(N4CCCCC4)n[nH]c3n2)CC1` the EC50 (Leishmania donovani) was 1.58 µM, the solubility kinetic [1] was 46 µM (≈ 21.9 µg/mL) and the chromatographic logD [2] was 4.4.

In the case of `O=S(=O)(CCC(F)(F)F)N[C@H]1CC[C@H](Nc2ncc3c(C4CCOCC4)n[nH]c3n2)CC1`, the EC50 (Leishmania donovani) is reported as 3.16 µM, the solubility kinetic [1] is reported as 35 µM (≈ 16.7 µg/mL) and the chromatographic logD [2] is reported as 3.2.

Work on `O=S(=O)(CCC(F)(F)F)N[C@H]1CC[C@H](Nc2ncc3c(N4CCNCC4)n[nH]c3n2)CC1` yielded an EC50 (Leishmania donovani) of 31.6 µM, a solubility kinetic [1] of 346 µM (≈ 165 µg/mL) and a chromatographic logD [2] of 1.6.

In the case of `CC1COCCN1c1n[nH]c2nc(N[C@H]3CC[C@H](NS(=O)(=O)CCC(F)(F)F)CC3)ncc12` (stereo in doubt; 37), the solubility ([5]; in vivo, 4 h) is reported as 118 µg/mL (≈ 240 µM), the EC50 (Leishmania donovani) is reported as 2 µM and the Kinetic_solubility ([1]; buffer) is reported as “>= 292 uM”.
